Laboratory results reported in ChEMBL document CHEMBL1828603, “Synthesis, antimicrobial activity and possible mechanism of action of 9-bromo-substituted indolizinoquinoline-5,12-dione derivatives” (2011).
In brackets after ≈: the same amount, converted by molar mass. Activity calls are given as the source filed them. The calls are words filed in the database; no cut-off is given here.

Key:
Staphylococcus aureus [1] = test: Antimicrobial activity against methicillin-resistant Staphylococcus aureus isolate 071410 by broth microdilution method; format: functional
Method in brief: (§1)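 MRSA clinical isolates from Guangzhou Liuhuaqiao Hospital, China. Tested by two-fold broth dilution in Mueller-Hinton broth from a top concentration of 64 µg/ml. Compound in DMSO was added to culture at 5 × 10^5 cells/ml and serially halved. Plates were incubated at 37 °C overnight with OD600 read-out. MIC came from ≥2 independent experiments.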

Staphylococcus aureus [2] = test: Antimicrobial activity against methicillin-resistant Staphylococcus aureus isolate 83160 by broth microdilution method; format: functional; method in brief: as §1
Staphylococcus aureus [3] = test: Antimicrobial activity against methicillin-resistant Staphylococcus aureus isolate 071843 by broth microdilution method; format: functional; method in brief: as §1
Escherichia coli [4] = test: Inhibition of Escherichia coli DNA gyrase supercoiling activity using pHOT1 DNA as substrate at 100 uM after 60 mins by agarose gel electrophoretic analysis
Method in brief: (§2)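 Supercoiling assay with 1 U DNA gyrase (E. coli or S. aureus) and 0.5 µg relaxed pHOT1 DNA in Tris–HCl pH 7.5 buffer (KCl, MgCl2, DTT, spermidine, 1 mM ATP, glycerol, BSA), ± compound, 37 °C for 60 min. Stopped with proteinase K, run on 1% agarose in TAE at 3 V/cm, stained with Gel Red and imaged under UV.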

Escherichia coli [5] = test: Inhibition of Escherichia coli DNA gyrase supercoiling activity using pHOT1 DNA as substrate at 1 uM after 60 mins by agarose gel electrophoretic analysis; method in brief: as §2
Staphylococcus aureus [6] = test: Antimicrobial activity against methicillin-resistant Staphylococcus aureus isolate 7365 by broth microdilution method; format: functional; method in brief: as §1
Enterococcus faecalis = test: Antimicrobial activity against Enterococcus faecalis ATCC 29212 by two fold microdilution method; format: functional
Method in brief: (§3)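 Two-fold broth microdilution in Mueller-Hinton broth. Compound in DMSO added to bacterial culture at 5 × 10^5 cells/ml, starting at 64 µg/ml, then serially doubled down. Incubated at 37 °C overnight and read as OD600. MIC taken as the minimum inhibitory concentration, obtained in at least two independent experiments.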

Staphylococcus aureus [7] = test: Antimicrobial activity against methicillin-resistant Staphylococcus aureus isolate 82896 by broth microdilution method; format: functional; method in brief: as §1
[8] = tested on: Salmonella enterica subsp. enterica serovar Paratyphi B; test: Antimicrobial activity against Salmonella paratyphi B CMCC 50094 by two fold microdilution method; format: functional
Method in brief: (§4)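 Two-fold serial dilution in Mueller-Hinton broth, starting at 64 µg/ml. Compound was added as a DMSO solution to bacterial culture at 5 × 10^5 cells/ml, then double-diluted. Plates were incubated overnight at 37 °C and OD600 was read. MIC was taken from at least two independent experiments.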

Escherichia coli [9] = test: Inhibition of Escherichia coli topoisomerase 4-mediated relaxation of supercoiled pBR322 DNA at 125 uM after 30 mins by agarose gel electrophoretic analysis
Method in brief: (§5)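 Relaxation assay with 1 U Topo IV and 0.5 µg supercoiled pBR322 DNA in HEPES–KOH pH 7.6 buffer (potassium glutamate, magnesium acetate, DTT, 1 mM ATP, BSA), 37 °C for 30 min. Stopped with chloroform/iso-amyl alcohol (24:1), then run on 1% agarose gel in TAE at 5 V/cm.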

Staphylococcus aureus [10] = test: Inhibition of Staphylococcus aureus topoisomerase 4 assessed as decatenation of kDNA at 125 uM after 30 mins by electrophoresis
Method in brief: (§6)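 Decatenation assay with 1 U Topo IV and 200 ng catenated kDNA in HEPES–KOH pH 7.6 buffer (potassium glutamate, magnesium acetate, DTT, 1 mM ATP, BSA), 37 °C for 30 min. Stopped with chloroform/iso-amyl alcohol (24:1), then run on 1% agarose gel in TAE at 10 V/cm.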

Staphylococcus aureus [11] = test: Antimicrobial activity against Staphylococcus aureus ATCC 25923 by two fold microdilution method; format: functional; method in brief: as §4
Staphylococcus aureus [12] = test: Antimicrobial activity against methicillin-resistant Staphylococcus aureus isolate 0441 by broth microdilution method; format: functional; method in brief: as §1
Staphylococcus aureus [13] = test: Ratio of MIC for vancomycin to compound for methicillin-resistant Staphylococcus aureus ATCC 43300 by broth microdilution method; format: functional
Staphylococcus aureus [14] = test: Antimicrobial activity against methicillin-resistant Staphylococcus aureus isolate 82924 by broth microdilution method; format: functional; method in brief: as §1
Staphylococcus aureus [15] = test: Antimicrobial activity against methicillin-resistant Staphylococcus aureus ATCC 43300 by two fold microdilution method; format: functional; method in brief: as §4
Pseudomonas aeruginosa = test: Antimicrobial activity against Pseudomonas aeruginosa ATCC 27853 by two fold microdilution method; format: functional; method in brief: as §3
Staphylococcus aureus [16] = test: Antimicrobial activity against methicillin-resistant Staphylococcus aureus isolate 071429 by broth microdilution method; format: functional; method in brief: as §1
Streptococcus = test: Antimicrobial activity against hemolytic Streptococcus Group B CMCC 32210 by two fold microdilution method; format: functional; method in brief: as §3
Escherichia coli [17] = test: Antimicrobial activity against Escherichia coli ATCC 25922 by two fold microdilution method; format: functional; method in brief: as §3
Escherichia coli [18] = test: Inhibition of Escherichia coli topoisomerase 4 assessed as decatenation of kDNA at 25 uM after 30 mins by electrophoresis; method in brief: as §6
Staphylococcus aureus [19] = test: Antimicrobial activity against methicillin-resistant Staphylococcus aureus isolate 82731 by broth microdilution method; format: functional; method in brief: as §1
Staphylococcus aureus [20] = test: Inhibition of Staphylococcus aureus topoisomerase 4-mediated relaxation of supercoiled pBR322 DNA at 1 uM after 30 mins by agarose gel electrophoretic analysis; method in brief: as §5
Staphylococcus aureus [21] = test: Inhibition of Staphylococcus aureus topoisomerase 4-mediated relaxation of supercoiled pBR322 DNA at 25 uM after 30 mins by agarose gel electrophoretic analysis; method in brief: as §5
[22] = biological target: DNA gyrase (Staphylococcus aureus) (UniProt P0A0K8+P20831); test: Inhibition of Staphylococcus aureus DNA gyrase supercoiling activity using pHOT1 DNA as substrate at 125 uM after 60 mins by agarose gel electrophoretic analysis; format: protein-complex assay; method in brief: as §2
[23] = tested on: Staphylococcus epidermidis; test: Antimicrobial activity against Staphylococcus epidermidis ATCC 12228 by two fold microdilution method; format: functional; method in brief: as §3
Staphylococcus aureus [24] = test: Antimicrobial activity against methicillin-resistant Staphylococcus aureus isolate 80754 by broth microdilution method; format: functional; method in brief: as §1
Staphylococcus aureus [25] = test: Antimicrobial activity against methicillin-resistant Staphylococcus aureus isolate 72754 by broth microdilution method; format: functional; method in brief: as §1
Candida albicans = test: Antifungal activity against Candida albicans ATCC 10231 by two fold microdilution method; format: functional

Chain of DNA gyrase (Staphylococcus aureus) (P0A0K8 2-644 limits assumed): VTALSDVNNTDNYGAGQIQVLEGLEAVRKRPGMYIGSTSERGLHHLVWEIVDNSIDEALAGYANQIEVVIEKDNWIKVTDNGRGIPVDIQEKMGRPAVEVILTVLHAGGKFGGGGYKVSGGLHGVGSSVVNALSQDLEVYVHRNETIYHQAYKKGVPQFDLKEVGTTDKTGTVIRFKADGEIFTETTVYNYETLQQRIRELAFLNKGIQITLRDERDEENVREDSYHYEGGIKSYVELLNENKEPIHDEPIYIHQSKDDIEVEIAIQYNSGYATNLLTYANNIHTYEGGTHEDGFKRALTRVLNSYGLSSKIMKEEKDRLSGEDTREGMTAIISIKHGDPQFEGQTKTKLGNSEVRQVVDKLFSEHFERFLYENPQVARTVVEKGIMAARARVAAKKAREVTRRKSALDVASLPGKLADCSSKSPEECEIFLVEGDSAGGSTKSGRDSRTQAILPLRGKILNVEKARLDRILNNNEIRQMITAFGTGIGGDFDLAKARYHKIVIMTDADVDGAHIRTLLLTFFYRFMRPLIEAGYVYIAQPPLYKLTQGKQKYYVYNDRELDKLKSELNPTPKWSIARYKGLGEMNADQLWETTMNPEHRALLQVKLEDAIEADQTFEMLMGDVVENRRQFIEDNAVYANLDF
Chain of DNA gyrase (Staphylococcus aureus) (P20831 whole entry partner): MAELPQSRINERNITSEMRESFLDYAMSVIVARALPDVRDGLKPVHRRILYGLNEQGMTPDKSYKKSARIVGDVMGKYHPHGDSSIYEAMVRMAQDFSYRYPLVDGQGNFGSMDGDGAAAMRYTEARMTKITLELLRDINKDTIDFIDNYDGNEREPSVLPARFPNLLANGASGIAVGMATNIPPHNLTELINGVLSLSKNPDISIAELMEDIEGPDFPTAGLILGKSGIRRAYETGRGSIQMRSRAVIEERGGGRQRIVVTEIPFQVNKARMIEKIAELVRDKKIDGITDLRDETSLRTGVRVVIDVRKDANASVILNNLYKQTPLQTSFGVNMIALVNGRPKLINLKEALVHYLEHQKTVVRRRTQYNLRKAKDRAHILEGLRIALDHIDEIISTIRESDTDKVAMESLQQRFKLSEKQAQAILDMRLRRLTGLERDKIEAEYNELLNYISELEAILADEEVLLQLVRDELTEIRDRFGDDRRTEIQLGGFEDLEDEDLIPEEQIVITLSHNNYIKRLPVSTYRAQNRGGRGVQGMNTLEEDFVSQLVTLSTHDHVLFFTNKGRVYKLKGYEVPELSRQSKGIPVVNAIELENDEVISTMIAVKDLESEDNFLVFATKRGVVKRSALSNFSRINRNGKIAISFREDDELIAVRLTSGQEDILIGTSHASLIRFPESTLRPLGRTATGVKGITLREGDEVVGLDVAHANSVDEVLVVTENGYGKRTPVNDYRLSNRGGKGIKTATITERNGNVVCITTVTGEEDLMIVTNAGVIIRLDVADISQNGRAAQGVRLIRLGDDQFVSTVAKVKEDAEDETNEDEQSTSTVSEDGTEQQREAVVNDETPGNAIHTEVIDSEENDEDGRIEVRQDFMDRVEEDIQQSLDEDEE

SMILES: CCOC(=O)c1c2c(n3cc(Br)ccc13)C(=O)c1ncccc1C2=O
- MIC (Staphylococcus aureus [1]): 0.032 µg/mL (≈ 0.0802 µM)
- MIC (Staphylococcus aureus [2]): 0.016 µg/mL (≈ 0.0401 µM)
- MIC (Staphylococcus aureus [3]): 0.016 µg/mL (≈ 0.0401 µM)
- inhibition (Escherichia coli [4]): 98%
- inhibition (Escherichia coli [5]): 78%
- MIC (Staphylococcus aureus [6]): 0.063 µg/mL (≈ 0.158 µM)
- MIC (Enterococcus faecalis): 0.016 µg/mL (≈ 0.0401 µM)
- MIC (Staphylococcus aureus [7]): 0.032 µg/mL (≈ 0.0802 µM)
- MIC [8]: 64 µg/mL (≈ 160 µM)
- inhibition (Escherichia coli [9]): inactive
- inhibition (Staphylococcus aureus [10]): 84%
- MIC (Staphylococcus aureus [11]): 0.063 µg/mL (≈ 0.158 µM)
- MIC (Staphylococcus aureus [12]): 0.032 µg/mL (≈ 0.0802 µM)
- Ratio (Staphylococcus aureus [13]): 16
- MIC (Staphylococcus aureus [14]): 0.032 µg/mL (≈ 0.0802 µM)
- MIC (Staphylococcus aureus [15]): 0.063 µg/mL (≈ 0.158 µM)
- MIC (Pseudomonas aeruginosa): > 64 µg/mL
- MIC (Staphylococcus aureus [16]): 0.016 µg/mL (≈ 0.0401 µM)
- MIC (Streptococcus): 0.031 µg/mL (≈ 0.0777 µM)
- MIC (Escherichia coli [17]): > 64 µg/mL
- inhibition (Escherichia coli [18]): Active
- MIC (Staphylococcus aureus [19]): 0.016 µg/mL (≈ 0.0401 µM)
- inhibition (Staphylococcus aureus [20]): Active
- inhibition (Staphylococcus aureus [21]): Active
- inhibition [22]: inactive
- MIC [23]: 0.063 µg/mL (≈ 0.158 µM)
- MIC (Staphylococcus aureus [24]): 0.063 µg/mL (≈ 0.158 µM)
- MIC (Staphylococcus aureus [25]): 0.016 µg/mL (≈ 0.0401 µM)
- MIC (Candida albicans): > 64 µg/mL
